In brackets after ≈: the same amount, converted by molar mass. Each block holds one molecule with its values, some of them ahead of it. Activity calls are given as the source filed them.
Key:
[1] = Intrinsic clearance in Han Wistar rat hepatocytes assessed as blood clearance at 1 uM after 90 mins by LC-MS/MS analysis; type: ADME, cell-based, Hepatocyte
How it was run: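 Rat hepatocytes isolated with a Percoll gradient, viability by trypan blue; 1.0 × 10^6 viable cells/mL in WME + 5% FCS, compound at 1 µM, shaken at 580 rpm. Sampled 2–90 min into cold methanol; LC-MS/MS.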

[2] = Apparent permeability from apical to basolateral side in human Caco2 cells at 2 uM after 2 hrs by LC/MS/MS analysis; type: ADME, cell-based; conditions: Caco-2
How it was run: (§1)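 Caco-2 cells seeded at 4.5 x 10^4 per well on 0.4 µm inserts and grown 15 days. Assay in FCS-free Hepes-carbonate buffer pH 7.2, with TEER checked. Compound at 2 µM final added apically or basolaterally; both sides sampled before and after 2 h at 37 °C. Papp from peak areas; efflux ratio = Papp B-A / Papp A-B; recovery calculated.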

[3] = Efflux ratio of apparent permeability in human Caco2 cells at 2 uM after 2 hrs by LC/MS/MS analysis; type: ADME, cell-based; conditions: Caco-2; how it was run: as §1
[4] = molecular target: Prostaglandin E2 receptor EP4 subtype (Homo sapiens, UniProt P35408); test: Antagonist activity at human EP4R assessed as inhibition of agonist-induced cAMP production by fluorescent cAMP tracer cAMP-d2 based FRET assay; type: functional
Sequence of Prostaglandin E2 receptor EP4 subtype (Homo sapiens, UniProt P35408) (P35408 whole entry): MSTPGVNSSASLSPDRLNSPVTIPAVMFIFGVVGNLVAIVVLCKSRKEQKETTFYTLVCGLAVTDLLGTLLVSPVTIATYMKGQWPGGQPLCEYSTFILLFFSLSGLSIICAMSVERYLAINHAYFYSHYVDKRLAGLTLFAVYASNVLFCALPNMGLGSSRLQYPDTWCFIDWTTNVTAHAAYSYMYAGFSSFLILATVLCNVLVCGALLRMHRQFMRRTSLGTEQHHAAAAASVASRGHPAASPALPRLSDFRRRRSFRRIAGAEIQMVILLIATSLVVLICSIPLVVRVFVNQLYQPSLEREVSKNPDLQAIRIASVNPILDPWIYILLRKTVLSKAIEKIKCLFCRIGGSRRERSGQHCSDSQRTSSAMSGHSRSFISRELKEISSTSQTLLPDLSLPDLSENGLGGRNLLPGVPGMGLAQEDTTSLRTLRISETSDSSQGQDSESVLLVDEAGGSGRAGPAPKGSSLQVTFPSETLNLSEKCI

[5] = molecular target: Prostaglandin E2 receptor EP4 subtype (Mus musculus, UniProt P32240); test: Antagonist activity at mouse EP4R assessed as inhibition of agonist-induced cAMP production by fluorescent cAMP tracer cAMP-d2 based FRET assay; type: functional
Sequence of Prostaglandin E2 receptor EP4 subtype (Mus musculus, UniProt P32240) (P32240 whole entry): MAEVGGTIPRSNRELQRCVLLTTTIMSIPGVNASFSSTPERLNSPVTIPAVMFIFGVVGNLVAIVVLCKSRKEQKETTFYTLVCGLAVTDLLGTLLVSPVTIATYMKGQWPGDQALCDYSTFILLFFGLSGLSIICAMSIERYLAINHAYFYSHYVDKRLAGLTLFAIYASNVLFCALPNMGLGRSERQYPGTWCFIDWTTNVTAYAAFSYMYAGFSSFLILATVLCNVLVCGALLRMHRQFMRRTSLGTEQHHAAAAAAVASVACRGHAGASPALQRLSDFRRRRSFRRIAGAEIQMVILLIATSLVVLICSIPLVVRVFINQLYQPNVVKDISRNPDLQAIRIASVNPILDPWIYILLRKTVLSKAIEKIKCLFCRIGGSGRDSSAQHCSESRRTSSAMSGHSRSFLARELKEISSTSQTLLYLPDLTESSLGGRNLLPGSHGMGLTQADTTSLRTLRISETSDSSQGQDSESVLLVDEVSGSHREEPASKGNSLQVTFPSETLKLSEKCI

[6] = Kinetic solubility of the compound; type: physicochemical; conditions: read-out: Kinetic_solubility
[7] = Lipophilicity, log D of the compound at pH 7.4; type: physicochemical; conditions: buffer
Rattus norvegicus = test: Antinociceptive activity in Sprague-Dawley rat model of dmPGE2-induced pain behavior assessed as increase in paw withdrawal thresholds at 5 mg/kg, po pretreated 60 mins before dmPGE2 addition and measured after 30 mins post dmPGE2 injection; type: functional, organism-based
How it was run: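 Male Sprague-Dawley rats, 220–265 g. Compound suspended in 0.5% CMC and given orally; vehicle controls. At 60 min, 10 µg dmPGE2 in PBS injected into the plantar surface of the left hind paw. Electronic von Frey thresholds taken 30 min later, mean of 3 per paw, against day −1 baseline. Mean ±SD; Grubbs outlier test; 1-way ANOVA with Dunnett's test.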

[8] = molecular target: T1, UDP-glucuronosyltransferase 1A1 (Homo sapiens, UniProt P22309); test: Drug metabolism in human hepatocytes assessed as UGT1A1-mediated acylglucuronide metabolite formation at 10 uM after 4 hrs by HPLC-UV and mass spectrometric analysis; type: ADME, cell-based
T1 sequence (P22309 whole entry): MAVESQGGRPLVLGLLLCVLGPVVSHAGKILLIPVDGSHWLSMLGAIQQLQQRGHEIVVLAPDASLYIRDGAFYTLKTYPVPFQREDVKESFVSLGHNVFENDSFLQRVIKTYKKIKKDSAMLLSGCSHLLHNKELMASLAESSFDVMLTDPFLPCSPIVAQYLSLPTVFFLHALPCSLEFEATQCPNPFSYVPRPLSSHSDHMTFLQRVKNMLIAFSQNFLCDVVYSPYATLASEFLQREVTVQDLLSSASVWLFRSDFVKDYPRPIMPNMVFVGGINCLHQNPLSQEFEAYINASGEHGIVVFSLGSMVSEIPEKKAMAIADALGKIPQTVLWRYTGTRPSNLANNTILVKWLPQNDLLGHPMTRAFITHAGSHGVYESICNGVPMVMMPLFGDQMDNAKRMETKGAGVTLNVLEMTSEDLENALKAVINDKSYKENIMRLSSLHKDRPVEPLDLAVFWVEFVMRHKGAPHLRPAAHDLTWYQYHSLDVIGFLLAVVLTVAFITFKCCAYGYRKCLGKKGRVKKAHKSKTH

[9] = Oral bioavailability in Wistar rat at 1 mg/kg by LC-MS/MS analysis; type: ADME, organism-based; conditions: in vivo
How it was run: (§2)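 Male Wistar rats dosed iv (0.3–1 mg/kg) or intragastrically (0.5–10 mg/kg) as solutions with solubilizers such as PEG400; cassette dosing of up to 3 compounds in some studies. Jugular blood taken 2 min to 24 h into Li-heparin tubes. Plasma precipitated with acetonitrile and run by LC-MS/MS. Non-compartmental PK analysis.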

[10] = Volume of distribution at steady state in Wistar rat at 1 mg/kg, iv by LC-MS/MS analysis; type: ADME, organism-based; conditions: in vivo, read-out: Vdss; how it was run: as §2
[11] = Volume of distribution at steady state in Wistar rat at 1 mg/kg, po by LC-MS/MS analysis; type: ADME, organism-based; conditions: in vivo; how it was run: as §2
[12] = Dose normalized AUC in Wistar rat at 1 mg/kg, po by LC-MS/MS analysis; type: ADME, organism-based; conditions: in vivo; how it was run: as §2
[13] = Blood clearance in Wistar rat at 1 mg/kg, po by LC-MS/MS analysis; type: ADME, organism-based; conditions: whole blood; how it was run: as §2
[14] = Half life in Wistar rat at 1 mg/kg, iv by LC-MS/MS analysis; type: ADME, organism-based; conditions: in vivo; how it was run: as §2
[15] = Kinetic solubility of the compound at pH 6.5; type: physicochemical; conditions: buffer, read-out: Kinetic_solubility
[16] = molecular target: T2, UDP-glucuronosyltransferase 1A1 (Rattus norvegicus, UniProt Q64550); test: Drug metabolism in rat hepatocytes assessed as UGT1A1-mediated acylglucuronide metabolite formation at 10 uM after 4 hrs by HPLC-UV and mass spectrometric analysis; type: ADME, cell-based
T2 sequence (Q64550 whole entry): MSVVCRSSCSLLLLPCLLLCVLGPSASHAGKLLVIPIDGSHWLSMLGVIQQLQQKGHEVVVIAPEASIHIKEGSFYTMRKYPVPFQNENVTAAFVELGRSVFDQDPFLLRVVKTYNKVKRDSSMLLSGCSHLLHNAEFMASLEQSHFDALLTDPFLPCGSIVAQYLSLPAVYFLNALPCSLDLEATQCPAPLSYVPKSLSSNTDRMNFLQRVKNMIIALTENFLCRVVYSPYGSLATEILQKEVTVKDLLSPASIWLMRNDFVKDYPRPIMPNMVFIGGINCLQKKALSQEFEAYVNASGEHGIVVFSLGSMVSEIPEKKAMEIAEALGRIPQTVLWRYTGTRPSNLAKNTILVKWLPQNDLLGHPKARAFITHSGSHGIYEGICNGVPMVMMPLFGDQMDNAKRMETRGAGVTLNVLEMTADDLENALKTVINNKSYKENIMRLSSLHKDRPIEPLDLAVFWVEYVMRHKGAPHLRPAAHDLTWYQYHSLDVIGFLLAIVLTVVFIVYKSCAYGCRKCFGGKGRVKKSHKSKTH

[17] = Blood clearance in Wistar rat at 1 mg/kg, iv by LC-MS/MS analysis; type: ADME, organism-based; conditions: whole blood; how it was run: as §2

- IC50 [4]: 148 nM
Structure (SMILES): CCn1c2ccccc2c2cc(-c3nc4cc(C(=O)NS(=O)(=O)N(C)C)ccc4n3CCOC)ccc21

- IC50 [5]: 81 nM
- IC50 [4]: 4.7 nM
Structure (SMILES): CCn1c2ccccc2c2cc(-c3nc4cc(C(=O)O)ccc4n3CCOC)ccc21

- IC50 [4]: 51.5 nM
Structure (SMILES): CCn1c2ccccc2c2cc(-c3nc4cc(C(=O)O)ccc4n3CC3CCO3)ccc21 (stereo not drawn)

- IC50 [5]: 113 nM
- IC50 [4]: 12.8 nM
- solubility kinetic [6]: 3.2 µg/mL (≈ 7.81 µM)
- logD [7]: 3
Structure (SMILES): CCn1c2ccccc2c2cc(-c3nc4cc(C(=O)O)ccc4n3CC3CC3)ccc21

- IC50 [4]: 1420 nM
Structure (SMILES): CCn1c2ccccc2c2cc(-c3nc4ccc(C(=O)O)cc4n3CCOC)ccc21

- IC50 [4]: 3120 nM
Structure (SMILES): CCn1c2ccccc2c2cc(-c3nc4cc(C(=O)O)ccc4n3-c3ccccc3)ccc21

- IC50 [4]: 286 nM
- solubility kinetic [6]: < 0.1 µg/mL
- logD [7]: 4.1
Structure (SMILES): CCn1c2ccccc2c2cc(-c3nc4cc(C(=O)NC)ccc4n3CC3CC3)ccc21

- CLhep predicted at […], 1 µM [1]: 11.7 mL/min/kg
- IC50 [4]: 6.1 nM
- Papp A→B at 2 h, 2 µM [2]: 2.63 ×10⁻⁶ cm/s
- efflux ratio at 2 h, 2 µM [3]: 3.3
Structure (SMILES): CCn1c2ccccc2c2cc(-c3nc4cc(-c5noc(=O)[nH]5)ccc4n3CCOC)ccc21

- IC50 [4]: 34.2 nM
Structure (SMILES): Cn1c2ccccc2c2cc(-c3nc4cc(C(=O)O)ccc4n3CC3CC3)ccc21

- IC50 [4]: 222 nM
Structure (SMILES): CCn1c2ccccc2c2cc(-c3nc4cc(S(=O)(=O)O)ccc4n3CCOC)ccc21

- IC50 [4]: 34.6 nM
Structure (SMILES): CCn1c2ccccc2c2cc(-c3nc4cc(C(=O)O)c(F)cc4n3CCOC)ccc21

- CLhep predicted at […], 1 µM [1]: 26.7 mL/min/kg
Structure (SMILES): CCn1c2ccccc2c2cc(-c3nc4cc(C(=O)NS(C)(=O)=O)ccc4n3CCOC)ccc21

- IC50 [4]: 751 nM
Structure (SMILES): CCn1c2ccccc2c2cc(-c3nc4cc(C(=O)O)c(Cl)cc4n3CCOC)ccc21

- IC50 [4]: 166 nM
Structure (SMILES): CCn1c2ccccc2c2cc(-c3nc4cc(C(=O)O)ccc4n3C)ccc21

- Drug metabolism [8]: Metabolite_Detected
- CLhep predicted at […], 1 µM [1]: 1.67 to 2.5 mL/min/kg
- bioavailability [9]: 92%
- IC50 [4]: 24.7 nM
- Vd [10]: 0.36 L/kg
- Vdss [11]: 0.36 L/kg
- AUC/dose [12]: 20 kg·h/L
- CL/F [13]: 1 mL/min/kg
- half-life [14]: 294 min
- solubility kinetic [15]: 150 µg/mL (≈ 351 µM)
- Papp A→B at 2 h, 2 µM [2]: 13.5 ×10⁻⁶ cm/s
- efflux ratio at 2 h, 2 µM [3]: 1.1
- Drug metabolism [16]: Metabolite_Detected
- clearance [17]: 1 mL/min/kg
Structure (SMILES): CCn1c2ccccc2c2cc(-c3nc4c(C)c(C(=O)O)ccc4n3CCOC)ccc21

The next lines start with the molecule.

Structure (SMILES): CCn1c2ccccc2c2cc(-c3nc4cc(-c5n[nH]c(=O)o5)ccc4n3CCOC)ccc21
- CLhep predicted at […], 1 µM [1]: 30 mL/min/kg
- Papp A→B at 2 h, 2 µM [2]: 1.24 ×10⁻⁶ cm/s
- efflux ratio at 2 h, 2 µM [3]: 0.9

Structure (SMILES): CCn1c2ccc(-c3nc4c(C)c(C(=O)O)ccc4n3CCOC)cc2c2c(C)cccc21
- IC50 [4]: 54.6 nM

Structure (SMILES): CCn1c2ccc(-c3nc4c(C)c(C(=O)O)ccc4n3CCOC)cc2c2c(Cl)cccc21
- IC50 [4]: 65.5 nM

Structure (SMILES): CCn1c2ccccc2c2cc(-c3nc4c(Cl)c(C(=O)O)ccc4n3CCOC)ccc21
- IC50 [4]: 15.9 nM

Structure (SMILES): CCn1c2ccccc2c2cc(-c3nc4c(F)c(C(=O)O)ccc4n3CCOC)ccc21
- IC50 [4]: 4.3 nM

Structure (SMILES): CCn1c2ccc(-c3nc4c(C)c(C(=O)O)ccc4n3CCOC)cc2c2cc(C(F)(F)F)ccc21
- IC50 [4]: 17.4 nM

Structure (SMILES): CCn1c2ccc(C)cc2c2cc(-c3nc4c(C)c(C(=O)O)ccc4n3CCOC)ccc21
- Activity (Rattus norvegicus): Active

Structure (SMILES): CCn1c2ccc(Cl)cc2c2cc(-c3nc4c(C)c(C(=O)O)ccc4n3CCOC)ccc21
- CLhep predicted at […], 1 µM [1]: 10 mL/min/kg
- IC50 [4]: 4.4 nM
- Papp A→B at 2 h, 2 µM [2]: 20.8 ×10⁻⁶ cm/s
- efflux ratio at 2 h, 2 µM [3]: 0.5

Structure (SMILES): CCn1c2ccc(-c3nc4c(C)c(C(=O)O)ccc4n3CCOC)cc2c2cccc(C)c21
- IC50 [4]: 4.2 nM

Structure (SMILES): CCn1c2ccccc2c2cc(-c3nc4cc(-c5nnn[nH]5)ccc4n3CCOC)ccc21
- IC50 [4]: 6.8 nM

Structure (SMILES): CCn1c2ccc(OC(F)(F)F)cc2c2cc(-c3nc4c(C)c(C(=O)O)ccc4n3CCOC)ccc21
- IC50 [4]: 366 nM
